The results in this text go back to ChEMBL document CHEMBL3739314, “Discovery of Nanomolar Dengue and West Nile Virus Protease Inhibitors Containing a 4-Benzyloxyphenylglycine Residue” (J Med Chem, 2015).

Assay [1] concerns the target Prothrombin (Homo sapiens) (UniProt P00734). Kind of assay: Inhibition of thrombin (unknown origin) using Boc-Val-Pro-Arg-AMC as substrate at 25 uM preincubated with protein for 15 mins followed by substrate addition measured for 10 mins by continuous fluorimetric assay relative to control.
In another assay the test system is West Nile virus. Nature of the assay: Inhibition of West Nile virus NS2B-NS3 protease using 2-Abz-Gly-Leu-Lys-Arg-Gly-Gly-[…]-Tyr-NH2 as substrate at 50 uM preincubated with protein for 15 mins followed by substrate addition measured for 15 mins by FRET assay. The gist of the method:
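Linked WNV NS2B-NS3 protease (150 nM) was preincubated 15 min with inhibitor (50 μM final) in 50 mM Tris-HCl pH 9, 10% ethylene glycol, 0.0016% Brij 58. […] Percent inhibition was taken from the slope relative to the no-inhibitor control, in triplicate.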

Assay [2] in a line: Inhibition of Dengue virus serotype-2 NS2B-NS3 protease using 2-Abz-Nle-Lys-Arg-Arg-Ser-(3-NO2)-Tyr-NH2 as substrate preincubated with protein for 15 mins followed by substrate addition measured for 15 mins by FRET assay. Also on record: species or system dengue virus type 2. Summed up:
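DENV-2 NS2B-NS3 linked construct at 30 nM (15 nM in some cases), same pH 9 Tris buffer, 15 min preincubation and FRET read-out. Eight inhibitor concentrations spanned 0–1, 0–2, 0–6 or 0–50 μM, with substrate at 50 μM. IC50 was fitted from triplicates.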

The nature of assay [3]: Inhibition of West Nile virus NS2B-NS3 protease using 2-Abz-Gly-Leu-Lys-Arg-Gly-Gly-[…]-Tyr-NH2 as substrate preincubated with protein for 15 mins followed by substrate addition measured for 15 mins by FRET assay. The gist of the method:
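WNV NS2B-NS3 linked construct at 75 nM (40 nM in one case) in pH 9 Tris buffer, preincubated 15 min with eight inhibitor concentrations (ranges 0–1 up to 0–50 μM). Substrate was 50 μM, with FRET readout over 15 min. IC50 was fitted from triplicates.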

pIC50: −log10 of the molar value. Some results are limits rather than exact numbers.

`N=C(N)NCCC[C@H](NC(=O)c1ccc(C=O)cc1)C(=O)N[C@@H](CCCCN)C(=O)N[C@@H](C(N)=O)c1ccc(OCc2ccccc2)cc1`: the inhibition (commonly the drop in the measured response relative to a control, in per cent) was < 30% in assay [1] and 83% in the assay on West Nile virus. In addition, the pIC50 (in general, the negative decadic logarithm of the IC50, by convention in mol/L) in assay [2] was 6.63.
Regarding `N=C(N)NCCC[C@H](NC(=O)c1cccc(F)c1)C(=O)N[C@@H](CCCCN)C(=O)N[C@@H](C(N)=O)c1ccc(OCc2ccccc2)cc1`, the inhibition in assay [1] was < 30%; with West Nile virus it was 95.5%. Moreover, the pIC50 in assay [2] is 6.33.
`N=C(N)NCCC[C@H](NC(=O)c1ccc(-c2ccccc2)s1)C(=O)N[C@@H](CCCCN)C(=O)N[C@@H](C(N)=O)c1ccc(OCc2ccccc2)cc1`: the pIC50 in assay [3] is 6.44; in assay [2] it was 6.46. Also, the inhibition in assay [1] is < 30%; in the assay with West Nile virus, 100%.
Regarding `N=C(N)NCCC[C@H](NC(=O)c1ccccc1)C(=O)N[C@@H](CCCCN)C(=O)N[C@@H](C(N)=O)c1ccc(OCc2ccccc2Br)cc1`, the inhibition in assay [1] is < 30%; with West Nile virus, 96.7%. The compound also had a pIC50 in assay [2] of 6.44.
In the case of `N=C(N)NCCC[C@H](NC(=O)c1ccccc1)C(=O)N[C@@H](CCCCN)C(=O)N[C@@H](C(N)=O)c1ccc(OCc2c(Cl)cccc2Cl)cc1`, the negative logarithm of the IC50 (pIC50) in assay [3] is 6.31; in assay [2] it was 6.82. Moreover, the inhibition in assay [1] is < 30%; in the assay on West Nile virus it was 101%.
The like results for `N#Cc1ccc(COc2ccc([C@@H](NC(=O)[C@H](CCCCN)NC(=O)[C@H](CCCNC(=N)N)NC(=O)c3ccccc3)C(N)=O)cc2)cc1` were, in that order, 6.67, 6.40, < 30% and 99.9%.
For `CC(=O)c1ccc(C(=O)N[C@@H](CCCNC(=N)N)C(=O)N[C@@H](CCCCN)C(=O)N[C@@H](C(N)=O)c2ccc(OCc3ccccc3)cc2)cc1`, the inhibition was < 30% in assay [1] and 84.6% with West Nile virus. The same compound gave a pIC50 in assay [2] of 5.98.
In the same order, the values of `N=C(N)NCCC[C@H](NC(=O)c1cccnc1)C(=O)N[C@@H](CCCCN)C(=O)N[C@@H](C(N)=O)c1ccc(OCc2ccccc2)cc1` are < 30%, 96.4% and 6.58.
The like results for `Cc1cccc(COc2ccc([C@@H](NC(=O)[C@H](CCCCN)NC(=O)[C@H](CCCNC(=N)N)NC(=O)c3ccccc3)C(N)=O)cc2)c1` were, in that order, < 30%, 85.2% and 6.51.
`N=C(N)NCCC[C@H](NC(=O)c1ccccc1)C(=O)N[C@@H](CCCCN)C(=O)N[C@@H](C(N)=O)c1ccc(OCc2ccccc2Cl)cc1`: the results for the pIC50 in assay [3] and in assay [2] were 6.39 and 6.49, respectively. The results for the inhibition (in assay [1]; with West Nile virus) were < 30% and 98.1%, respectively.
On to `N=C(N)NCCC[C@H](NC(=O)/C=C/c1ccccc1)C(=O)N[C@@H](CCCCN)C(=O)N[C@@H](C(N)=O)c1ccc(OCc2ccccc2)cc1`, for which the figures for the pIC50 in assay [3] and in assay [2] were 6.25 and 6.49, respectively. The inhibition in assay [1] is < 30%; with West Nile virus, 99.7%.
With `CC(C)(C)c1ccc(COc2ccc([C@@H](NC(=O)[C@H](CCCCN)NC(=O)[C@H](CCCNC(=N)N)NC(=O)c3ccccc3)C(N)=O)cc2)cc1`, the inhibition is < 30% in assay [1] and 85.6% in the assay on West Nile virus. In addition, the negative-log IC50 (pIC50) in assay [2] was 6.76.
As for `N=C(N)NCCC[C@H](NC(=O)c1ccccc1)C(=O)N[C@@H](CCCCN)C(=O)N[C@@H](C(N)=O)c1ccc(OCc2cccc(Cl)c2)cc1`, the figures for the pIC50 in assay [3] and in assay [2] were 6.49 and 6.73, respectively. Further, the inhibition in assay [1] is < 30%; with West Nile virus, 102%.
For `N=C(N)NCCC[C@H](NC(=O)CCc1ccccc1)C(=O)N[C@@H](CCCCN)C(=O)N[C@@H](C(N)=O)c1ccc(OCc2ccccc2)cc1`, the figures for the inhibition (in assay [1]; in the assay on West Nile virus) were < 30% and 87.4%, respectively. The pIC50 in assay [2] is 6.04.
Turning to `N=C(N)NCCC[C@H](NC(=O)c1ccccc1)C(=O)N[C@@H](CCCCN)C(=O)N[C@@H](C(N)=O)c1ccc(OCc2ccc(Br)cc2)cc1`, the pIC50 in assay [3] is 6.51; in assay [2] it was 6.63. For the same compound, the inhibition is < 30% in assay [1] and 99.2% with West Nile virus.
In the case of `N=C(N)NCCC[C@H](NC(=O)c1ccc(Cl)s1)C(=O)N[C@@H](CCCCN)C(=O)N[C@@H](C(N)=O)c1ccc(OCc2ccccc2)cc1`, the pIC50 is 6.34 in assay [3] and 6.75 in assay [2]. In addition, the inhibition was < 30% in assay [1] and 98.4% in the assay with West Nile virus.
Turning to `N=C(N)NCCC[C@H](NC(=O)c1cscn1)C(=O)N[C@@H](CCCCN)C(=O)N[C@@H](C(N)=O)c1ccc(OCc2ccccc2)cc1`, the pIC50 was 6.46 in assay [3] and 6.76 in assay [2]. The inhibition in assay [1] is < 30%; in the assay on West Nile virus, 100%.
`N=C(N)NCCC[C@H](NC(=O)c1sccc1Cl)C(=O)N[C@@H](CCCCN)C(=O)N[C@@H](C(N)=O)c1ccc(OCc2ccccc2)cc1`: the inhibition is < 30% in assay [1] and 95.2% with West Nile virus. Also, in assay [2], the pIC50 is 6.71.
In the case of `N=C(N)NCCC[C@H](NC(=O)c1ccsc1)C(=O)N[C@@H](CCCCN)C(=O)N[C@@H](C(N)=O)c1ccc(OCc2ccccc2)cc1`, the pIC50 was 6.31 in assay [3] and 6.75 in assay [2]. The inhibition in assay [1] is < 30%; with West Nile virus, 98.2%.
With `N=C(N)NCCC[C@H](NC(=O)c1cccc(C=O)c1)C(=O)N[C@@H](CCCCN)C(=O)N[C@@H](C(N)=O)c1ccc(OCc2ccccc2)cc1`, the inhibition in assay [1] was < 30%; in the assay with West Nile virus, 97.4%. The compound further showed a pIC50 in assay [2] of 6.79.
On to `N=C(N)NCCC[C@H](NC(=O)c1ccc(F)cc1)C(=O)N[C@@H](CCCCN)C(=O)N[C@@H](C(N)=O)c1ccc(OCc2ccccc2)cc1`, for which the inhibition in assay [1] was < 30%; in the assay with West Nile virus, 92.9%. In assay [2], this compound had a pIC50 of 6.19.
Regarding `N=C(N)NCCC[C@H](NC(=O)c1sccc1-n1cccc1)C(=O)N[C@@H](CCCCN)C(=O)N[C@@H](C(N)=O)c1ccc(OCc2ccccc2)cc1`, the inhibition in assay [1] was < 30%; with West Nile virus it was 94.3%. The pIC50 in assay [2] was 6.49.
As to `N=C(N)NCCC[C@H](NC(=O)c1ccccc1)C(=O)N[C@@H](CCCCN)C(=O)N[C@@H](C(N)=O)c1ccc(OCc2ccccc2C(F)(F)F)cc1`, the inhibition in assay [1] was < 30%; in the assay on West Nile virus it was 97%. In assay [2], this compound showed a pIC50 of 6.74.
Consider `N=C(N)NCCC[C@H](NC(=O)C1CCCC1)C(=O)N[C@@H](CCCCN)C(=O)N[C@@H](C(N)=O)c1ccc(OCc2ccccc2)cc1`, for which the inhibition in assay [1] is < 30%; in the assay on West Nile virus, 96.3%. The compound further showed a pIC50 in assay [2] of 6.15.
For `N=C(N)NCCC[C@H](NC(=O)c1ccccc1)C(=O)N[C@@H](CCCCN)C(=O)N[C@@H](C(N)=O)c1ccc(OCc2ccc(OC(F)(F)F)cc2)cc1`, the inhibition in assay [1] is < 30%; in the assay on West Nile virus it was 97.1%. The pIC50 in assay [2] was 6.74.
In the case of `Cc1ccc(C(=O)N[C@@H](CCCNC(=N)N)C(=O)N[C@@H](CCCCN)C(=O)N[C@@H](C(N)=O)c2ccc(OCc3ccccc3)cc2)s1`, the values for the inhibition (in assay [1]; with West Nile virus) were < 30% and 92.6%, respectively. Besides, the pIC50 in assay [2] is 6.44.
As for `N=C(N)NCCC[C@H](NC(=O)c1cncs1)C(=O)N[C@@H](CCCCN)C(=O)N[C@@H](C(N)=O)c1ccc(OCc2ccccc2)cc1`, the figures for the inhibition (in assay [1]; in the assay with West Nile virus) were < 30% and 97.4%, respectively. Besides, the pIC50 in assay [2] was 6.52.
As for `N=C(N)NCCC[C@H](NC(=O)c1ccccc1)C(=O)N[C@@H](CCCCN)C(=O)N[C@@H](C(N)=O)c1ccc(OCc2ccc(N)cc2)cc1`, the inhibition in assay [1] was < 30%; in the assay with West Nile virus it was 85.1%. The compound further showed a pIC50 in assay [2] of 5.70.
`N=C(N)NCCC[C@H](NC(=O)c1cc2ccsc2s1)C(=O)N[C@@H](CCCCN)C(=O)N[C@@H](C(N)=O)c1ccc(OCc2ccccc2)cc1`: the inhibition was < 30% in assay [1] and 96.6% in the assay with West Nile virus. Besides, the pIC50 in assay [2] was 6.30.
`N=C(N)NCCC[C@H](NC(=O)c1ccccc1)C(=O)N[C@@H](CCCCN)C(=O)N[C@@H](C(N)=O)c1ccc(OCc2ccc3ccccc3c2)cc1`: the inhibition was < 30% in assay [1] and 92.6% in the assay on West Nile virus. Also, the pIC50 in assay [2] was 6.72.
In the same order, the values of `N=C(N)NCCC[C@H](NC(=O)c1cc2sccc2s1)C(=O)N[C@@H](CCCCN)C(=O)N[C@@H](C(N)=O)c1ccc(OCc2ccccc2)cc1` are < 30%, 92.5% and 6.40.
For the compound `N=C(N)NCCC[C@H](NC(=O)C1CCCCC1)C(=O)N[C@@H](CCCCN)C(=O)N[C@@H](C(N)=O)c1ccc(OCc2ccccc2)cc1`, the inhibition was < 30% in assay [1] and 95.7% in the assay on West Nile virus. For the same compound, the negative logarithm of the IC50 (pIC50) in assay [2] is 6.11.
As to `N=C(N)NCCC[C@H](NC(=O)c1scc2c1OCCO2)C(=O)N[C@@H](CCCCN)C(=O)N[C@@H](C(N)=O)c1ccc(OCc2ccccc2)cc1`, the inhibition was < 30% in assay [1] and 96.2% in the assay with West Nile virus. For the same compound, the pIC50 in assay [2] is 6.71.
